# Assay results reported in ChEMBL document CHEMBL4513216, “Probing the Open Global Health Chemical Diversity Library for Multistage-Active Starting Points for Next-Generation Antimalarials” (ACS Infect Dis, 2020).
# Experiment: Toxicity liver stage against HepG2, at 10uM
# Assay type: cell-based
# Design: test concentration 10 uM, cell line HepG2-A16-CD81EGFP
# Settings: human, HepG2-A16-CD81EGFP cells; read-out: INHIBITION
# How it was run: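 Uninfected HepG2-A16-CD81EGFP cells, 3 × 10^3 per well, 1536-well, plated on prespotted compound at 10 μM final, parasite-free screening media added to match infected plates; puromycin 10 μM positive, DMSO 0.5% negative; run in parallel with 48 h PbLuc assay at 37 °C, 5% CO2; viability by CellTiter-Glo luminescence, normalized to controls.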
row,Structure (SMILES),cytotoxicity at 10 µM [%]
1,NCc1csc(CCc2ccccc2)n1,-0.138
2,CC(Nc1ncnc2c1NC(=O)CN2)c1ccc2c(c1)OCO2 (stereo not drawn),8.19
3,CCN(CC)c1ccc(C(=O)NCC2(C(N)=O)CCOCC2)cn1,2.99
4,C=C(C)Cn1cc(C(N)=O)nc1C1CC1,14.5
5,O=C(NCCc1cccs1)C1(N2CCCCC2)Cc2ccccc2C1,-4.86
6,CNC(=O)COC1COC2(CCN(c3ncccn3)CC2)C1 (stereo not drawn),-3.4
7,Cc1cc(C)n(C2CN(CC(O)c3ccc4c(c3)OCO4)C2)n1 (stereo not drawn),-15.7
8,CCn1nnc(NCc2ccc(-c3ccc(Br)cc3)o2)n1,-10.1
9,CC(C(=O)Nc1ccnn1C(C)C)N1CCN(Cc2ccon2)CC1 (stereo not drawn),0.72
10,CN1CCCC1CNC(=O)CCCOc1cccc(Br)c1 (stereo not drawn),-11.3
11,NC(=O)C1CCN(Cn2nc(-c3ccccc3)oc2=O)CC1,-16.8
12,Cc1ccc(-n2cc(C)cn2)c(NC(=O)NC2(C)CCOC2)c1 (stereo not drawn),-43.2
13,CN1CCOC(CN(C(=O)COc2ccccc2)c2nccs2)C1 (stereo not drawn),-8.18
14,Cc1noc(C(C)C)c1C(=O)NCCCN1CCCC1,-13.5
15,Cc1ncc(COc2cccc3c2NC(=O)CO3)s1,-3.13
16,COCC1COCCC12CCN(C(=O)CCc1ccccc1)CC2 (stereo not drawn),-9.8
17,Cc1cnn(CC(C)NCc2cc(C#N)ccc2F)c1 (stereo not drawn),0.224
18,CS(=O)(=O)Cc1ccc(NC(=O)Cc2cccnc2)cc1F,1.34
19,COc1cccc(C2c3c(n[nH]c3C)N=C3COC(=O)C32)c1O (stereo not drawn),65.8
20,CC(=O)N1CC(c2n[nH]c3ncccc23)C1,19.5
21,Cc1noc(C(C)C)c1C(=O)NCc1ccc(N(C)C)c(F)c1,1.17
22,COc1ccccc1OCc1cc(C(=O)NC[C@@H]2CCCN2)n[nH]1,-3.81
23,CC(NC(=O)CCn1cncn1)c1nnc2n1CCCCC2 (stereo not drawn),-9.26

row,Structure (SMILES),cytotoxicity at 10 µM [%]
1,Cc1cc(N2CCC(N(C)C(=O)c3ccccc3)CC2)nc(C)n1,-4.69
2,O=C(CCc1ccc2c(c1)OCO2)N1CCCC(n2cccn2)C1 (stereo not drawn),-15.8
3,Cc1cncnc1C1CCN(CC2CC2)CC1,-1.06
4,Cc1cc(C)n(CC2CCCN2C(=O)Cc2cn3ccccc3n2)n1 (stereo not drawn),2.47
5,Cc1nc(CC(=O)N2CCCC2c2nc(-c3ccccc3)no2)cs1 (stereo not drawn),7.01
6,O=c1[nH]c(-c2ccncc2)ncc1-c1ccnc(NC2CC2)n1,-11.7
7,Cn1ccnc1CN1C[C@H]2CN(S(C)(=O)=O)CCN2C1=O,-6.04
8,COc1ccc(C(C)(C)C(=O)NCc2n[nH]c(=O)[nH]2)cc1,1.07
9,CCN(C)CC(C)Cn1cnc(-c2ccccc2)c1-c1cncn1CC (stereo not drawn),1.33
10,O=C(Nc1ccccc1F)C1CN(C(=O)c2ccc3c(c2)OCO3)C1,-5.96
11,Cc1cnccc1N1CCCN(C(=O)CCc2n[nH]c(C)c2C)CC1,-3.79
12,COCCn1ccc(NC(=O)Nc2cccnc2)n1,-12.3
13,CN(C)CCOc1cc(NC(=O)COCC(F)(F)F)ccn1,-2.29
14,CC(C)NS(=O)(=O)c1cc(C(=O)O)cc(-n2cc3c(n2)CCC3)c1,3.19
15,CC(=O)NCCNC(=O)c1sc(-c2ccc(C)cc2C)nc1C,-7.62
16,CCN(Cc1cc(=O)n2cc(Br)ccc2n1)C1CC1,7.95
17,CC1c2ncc(COCC3CCOCC3)n2CCN1S(C)(=O)=O (stereo not drawn),3.11
18,COCC1CN(c2ccc(C)nn2)Cc2cnn(CC3CCOCC3)c21 (stereo not drawn),4.62
19,CN(C)CC(=O)N1CCC2(CC1)CN(Cc1ccccc1)C2,5.03
20,Cc1cccc(OC2CCN(C(=O)Cn3ccc4ccccc43)CC2)n1,1.53
21,O=C(Cn1nnc(-c2cc3ccccc3o2)n1)N1CCOCC1,7.63
22,CC(Cn1cccn1)NC(=O)N1CCN(Cc2ccco2)CC1 (stereo not drawn),-20.6
23,CN(Cc1cccnc1)[C@@H]1CN(Cc2nccn2C)[C@@H]2CCCO[C@H]12,-9.46

row,Structure (SMILES),cytotoxicity at 10 µM [%]
1,COCCC1(CNC(=O)NCC2CN(C)CCN2C)CCC1 (stereo not drawn),6.35
2,CCc1ccc2c(C3CN(CC4CCC4)C3)ncn2c1,7.11
3,COc1cccc(S(=O)(=O)NC(=O)COC2CCCCC2)c1,-0.502
4,Cc1nnc(CSCc2ccc(OCC(F)(F)F)nc2)o1,2.49
5,COc1cccc(-c2cc(NCc3nccn3C)n(C)n2)c1,0.684
6,CCc1csc(C2CCCN(C(=O)c3ccco3)C2)n1 (stereo not drawn),2.56
7,c1csc(CN2CCCn3nnc(COCC4CC4)c3C2)n1,-101
8,Cc1noc(C)c1CN(C)C(=O)NC(C)Cc1ccco1 (stereo not drawn),11.3
9,COCCOc1ccnc(-c2noc([C@@H]3CCCN3C)n2)c1,-7.18
10,CC(c1nc(C2CC2)no1)N1CCN(Cc2noc(C3CC3)n2)CC1 (stereo not drawn),4.63
11,CN(C)CC1(O)CCCN(C(=O)c2ccccc2-n2cccn2)C1 (stereo not drawn),-20.6
12,CC(C)c1ncncc1C(=O)NCCN1CCCC1,-9.91
13,Cc1cccnc1NC(=O)C1CSc2ncc(C)c(=O)n2C1 (stereo not drawn),-1.62
14,COCC1CC2(CCN(CC3CC3)CC2)CN1Cc1ccccn1 (stereo not drawn),-97.4
15,O=C(CC1CN(Cc2ccccc2)CCO1)Nc1ccsc1 (stereo not drawn),-16.4
16,Cc1ccccc1CN1C[C@@H](C(=O)N2CCCCO2)C[C@H]2OCC[C@H]21,-68.5
17,Cn1cc([C@@H]2CN(S(=O)(=O)c3ccccc3F)C[C@H]2N)c2ccncc21,6.13
18,Cc1cccc(N2CCN(C(=O)CCc3ccsc3)C(C)C2)n1 (stereo not drawn),18.4
19,CC(C)(C)OC(=O)N1CCN(S(C)(=O)=O)C2(CCCCC2)C1,10.3
20,CN(Cc1ccncc1)C1CC2(CCN(C(=O)c3ccnnc3)CC2)C1,-5.45
21,Cc1nc2n(n1)CC(NCC(=O)Nc1cc(C)on1)CC2 (stereo not drawn),-12.8
22,CCC(C)N(Cc1ccc(C)cc1)Cc1c[nH]c(C)n1 (stereo not drawn),7.87
23,Cc1nn(C)c(N(C)C)c1CNC1CCc2c(Cl)cccc21 (stereo not drawn),-7.07

row,Structure (SMILES),cytotoxicity at 10 µM [%]
1,CCS(=O)(=O)NCc1nc(C)cc(N2CCOCC2)n1,-0.978
2,CCn1ncc(CN(C)C(=O)c2cc(C(F)(F)F)n(C)n2)c1C,3.87
3,Cc1cc(Cc2ccc(S(=O)(=O)N3CCOCC3)cc2)c(=O)[nH]n1,-13.1
4,COCCn1cnnc1CN(C)c1nc(N)nc2c1CCCC2,-6.98
5,CC(C)c1nc2cc(NC(=O)Cn3ccc(=O)[nH]c3=O)ccc2o1,1.73
6,Cc1cc(Br)ccc1C(=O)N(C)CCNS(C)(=O)=O,-54.1
7,Cc1cnn(CC2CN(Cc3cccnc3)CCO2)c1 (stereo not drawn),-3.27
8,CNC(=O)CNC(=O)CC1C(=O)NCCN1Cc1ccccc1C (stereo not drawn),-2.88
9,Cc1cc(C)c(CNC(=O)N(C)Cc2cccc(C#N)c2)c(=O)[nH]1,-5.49
10,CCOCC1c2c(ncn2C(C)C)CCN1C(=O)CC (stereo not drawn),4.17
11,CNc1ccc(CC2CCCN(C(=O)c3cnccn3)C2)nn1 (stereo not drawn),-9.27
12,Cc1ncccc1O[C@H]1CCN(C(=O)c2cccs2)CC[C@@H]1O,0.719
13,O=C(NCc1cccnc1)C1=NOC2(CCN(C(=O)N3CCCC3)C2)C1 (stereo not drawn),-4.8
14,CN(CCc1ccccc1)Cc1nc2c(cnn2C)c(=O)[nH]1,-3.18
15,Cn1c(=O)oc2ccc(NC(=O)N3CCSCC3)cc21,2.58
16,Cc1cnc(N2C(=O)CSC2c2ccccc2)s1 (stereo not drawn),-1.14
17,CC(C)CN(C)c1ccc(C(=O)N2CCCC2c2cnn(C)c2)cn1 (stereo not drawn),-6.95
18,CN1C(=O)CC[C@@H]2[C@H]1CCN2S(=O)(=O)c1cccs1,-1.54
19,CCN(Cc1ccc2c(c1)OCCO2)S(=O)(=O)N(C)C(C)C,-9.21
20,c1ccc(-c2ncc3c(n2)C2(CCN(c4ncccn4)C2)COC3)cc1 (stereo not drawn),1.36
21,O=C(NCC1(O)COCCN(Cc2ccc(O)cc2)C1)c1cnccn1 (stereo not drawn),-12.8
22,CCCc1noc(C2CCCCN2C(=O)CCc2cnn(C)c2)n1 (stereo not drawn),-1.89
23,COCc1ccccc1C(=O)N1CCCC(n2nc(C)cc2C)C1 (stereo not drawn),-10.5

row,Structure (SMILES),cytotoxicity at 10 µM [%]
1,CNC1CCN(C2CCN(c3ccc(-c4ccco4)cc3)CC2)CC1,-22.4
2,Cc1cc(F)ccc1S(=O)(=O)N1CCN(C)c2ccncc21,8.29
3,Cc1occc1C(=O)N1CCOCC2(CCN(Cc3nccs3)C2)C1 (stereo not drawn),-6.34
4,CS(=O)(=O)c1ccc(CNC(=O)NCc2cc[nH]n2)cc1,1.22
5,Cc1ccnc(NCCSc2nccn2C)n1,-42
6,CCn1c(C)cc(C(=O)N2CCCC(n3nc(C)nc3C)C2)c1C (stereo not drawn),-11.4
7,c1ncn(CC2CN(CC3CCCC3)CCO2)n1 (stereo not drawn),4.93
8,O=C(NCCc1ccn(-c2ccccc2)n1)N1CCCC(CO)C1 (stereo not drawn),-23.1
9,OC[C@@H]1CCCN1c1nccc(-c2c[nH]nc2-c2ccncc2)n1,-4.28
10,CN(Cc1ccccc1-n1cccn1)C[C@@H]1CCCN2CCCC[C@H]12,-8.2
11,Cn1ccnc1CN1CCCC(CCc2ccc(F)c(F)c2)C1 (stereo not drawn),-6.9
12,CCc1nncn1CCNC(=O)Nc1ccc(OC)c(C)c1,9.89
13,O=C(NCC1Cn2nnc(-c3ccccc3)c2CO1)c1ccc[nH]1 (stereo not drawn),-1.2
14,CC(C)c1nccn1CC1CCCN1Cc1nc2ccccc2n1C (stereo not drawn),-43.9
15,Cn1cc(C2CCCN2C(=O)CCCOc2ccccc2F)cn1 (stereo not drawn),0.2
16,Cc1cc(C(=O)NCCN2CCCCC2C)nn1C(C)(C)C (stereo not drawn),1.57
17,COC(=O)c1ccc2ccn(CC3CCCO3)c(=O)c2c1 (stereo not drawn),-15.8
18,CN1CCOC(CNCCOc2ccc(C#N)cc2)C1 (stereo not drawn),9.34
19,CCS(=O)(=O)N1CCc2ccc(NC(=O)NC(C)(C)C)cc21,-6.69
20,CS(=O)(=O)N1Cc2ccnn2CC(C(=O)NCc2cccnc2)C1 (stereo not drawn),-88.9
21,CCN(CCO)C(=O)C1CCC(=O)N(CCc2cccc(F)c2)C1 (stereo not drawn),-4.15
